This is a sample that favours compounds with a hit; in the whole collection about 2.9% have one here.
DENV2 CPE rescue = inhibitors of DENV2 cytopathic effect, primary screen, cell-based, plate reader, single concentration; DENV2-infected cells, cytopathic effect rescue; CPE inhibition, % at 9.99 µM; 350,000 compounds, 1.7% hits; in the data active means CPE inhibition above about 20%, passing the limit was not always enough; inconclusive means no clear call, values can overlap the other calls; tested in BHK-21 cells;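 further: 0% = median of neutral control wells and 100% = median of positive control wells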
SIRT5 block = SIRT5 desuccinylase inhibitors, primary screen, biochemical, fluorescence imaging, single point, set 5. NAD-dependent protein deacylase sirtuin-5, mitochondrial (Homo sapiens), Q9NXA8. Purified SirT5, succinyl-peptide AMC, trypsin-coupled fluorescence. inhibition, % at 15 µM. 330,000 compounds, 1.1% hits. AID 652115, 2013; in the data active means inhibition above about 15%; inconclusive means no clear call, values can overlap the other calls
Target sequence (Q9NXA8 whole entry, looked up): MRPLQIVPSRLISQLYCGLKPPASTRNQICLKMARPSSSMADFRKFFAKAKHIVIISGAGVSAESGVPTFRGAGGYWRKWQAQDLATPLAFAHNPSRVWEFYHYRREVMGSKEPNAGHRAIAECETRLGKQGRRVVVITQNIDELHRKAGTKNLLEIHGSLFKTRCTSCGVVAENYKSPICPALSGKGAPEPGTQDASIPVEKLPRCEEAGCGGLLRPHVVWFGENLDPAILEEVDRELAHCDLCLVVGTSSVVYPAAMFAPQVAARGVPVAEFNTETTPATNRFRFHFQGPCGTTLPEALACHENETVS
S100A4 inh HTS = inhibitors of S100A4-myosin IIA peptide binding, primary screen, biochemical, fluorescence polarization, TAMRA-MyoIIA peptide; Protein S100-A4 (Homo sapiens), P26447; inhibition, % at 10.7 µM; 360,000 compounds, 0.14% hits;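 active means mean inhibition of at least 70% across replicates, with every replicate also reaching that level; inconclusive means mean inhibition reaches 70% but some replicates fall short; inactive means mean inhibition below 70%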
Target sequence (P26447 whole entry, looked up): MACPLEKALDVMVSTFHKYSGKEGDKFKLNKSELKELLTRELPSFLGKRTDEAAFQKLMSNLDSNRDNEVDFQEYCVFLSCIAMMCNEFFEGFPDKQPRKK
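Material: human S100A4 monomer with TAMRA-labelled myosin IIA peptide; buffer or medium: HEPES pH 7.2 with CaCl2, KCl, NaCl, DTT, Triton; compound dosing: one concentration per compound; schedule: 5 min incubation before reading; benchmarks: neutral control DMSO, positive control TFP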
C2C12 statin = suppressors of statin myotoxicity in C2C12 myotubes, primary screen, cell-based, single point, plate reader | C2C12 myotubes + simvastatin, ATP luminescence, 48 h; scaled: DMSO 0, geranylgeraniol control 100 | rescue of ATP level, % at 7.49 µM | 330,000 compounds, 0.78% hits | AID 602340, 2012;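 active means mean ATP rescue above about 67%, or every replicate alone reaching that limit, limit read from the data, passing the limit was not always enough; inconclusive means no clear call, values can overlap the other calls; inactive means mean under the limit and some replicate under it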;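 further: myotubes were challenged with 10 µM simvastatin during compound exposure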
PGC1a acetyl inh = inhibitors of PGC1a acetylation signal, primary screen, cell-based, U2OS, AlphaScreen, inhibitor mode; inhibition, % at 15.6 µM; 350,000 compounds, 0.17% hits; AlphaScreen anti-acetyl-lysine; with virally co-expressed GCN5 acetyltransferase;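 active means every replicate shows inhibition of at least 40%; inconclusive means mean inhibition at least 40% but some replicate below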;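 further: 0% = neutral control wells and 100% = positive control wells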
The depositor's hits bear a star; ? = inconclusive; · = not tested or not shown; ! = not confirmed by another sample.

SMILES	DENV2 CPE rescue	SIRT5 block	S100A4 inh HTS	C2C12 statin	PGC1a acetyl inh
C=C1C(=O)[C@]23C[C@H]1CCC2[C@@]1(C)C(C[C@@H]3O)[C@](C)(C(=O)OC)CC[C@@H]1O (stereo partly specified)	0.2	-7.3	0.3	29.2	92.5*
COc1ccc(OC)c(NC(=O)C2CCN(C(=O)c3cccs3)CC2)c1	14.4	22.1*	2.6	·	·
CCCN1C[C@@H](C)[C@@H](OC)CN(C)C(=O)c2cc(NC(=O)NC3CCCC3)ccc2OC[C@@H]1C	7.4	-1.4	-4.7	·	-0.7
C/C=C/c1ccc([C@@H]2[C@H](CO)N(C(=O)C3CC3)[C@H]2CN(CC)C(C)=O)cc1	4.1	4.7	11.0	-0.3	1.2
O=c1c2c(nc3nc(Cc4ccccc4)[nH]n13)CCC2	·	·	·	14.7	6.8
CCOC(=O)C1C(c2cccnc2)NC(=O)NC1(O)C(F)(F)F (stereo unspecified)	-0.8	-3.0	0.0	·	-4.5
COc1cccc(NC(=O)N(C)C[C@H]2Oc3cc(C#CC4(O)CCCC4)ccc3S(=O)(=O)N([C@H](C)CO)C[C@H]2C)c1	12.9	7.8	95.4*	1.8	0.1
Cc1nn2c3ccccc3n(Cc3ccccc3)c2nc1=O	·	·	·	118.2*	-4.1
CCOC(=O)[C@@H]1[C@H]2COc3ccc(Br)cc3[C@@H]2N2C(=O)N(c3cccc(Cl)c3)C(=O)[C@]12C	-3.8	·	0.7	-12.4	-6.6
C[C@H]1CN([C@@H](C)CO)C(=O)Cc2cc(NC(=O)NC3CCCCC3)ccc2O[C@H]1CN(C)Cc1ccc(-c2ccccc2)cc1	-24.7	-0.5	?	-117.7	-5.4
COc1ccc(S(=O)(=O)Nc2ccc3c(c2)C(=O)N([C@H](C)CO)C[C@H](C)[C@@H](CN(C)S(=O)(=O)c2ccc(OC)cc2)OCCCC[C@@H](C)O3)cc1	-6.6	·	·	·	-18.0
Cn1cnc2nc[nH]c2c1=S	4.6	5.4	7.2	74.8*	6.9
Cc1noc(C)c1NC(=O)N(C)C[C@@H]1Oc2c(cccc2N(C)C)C(=O)N([C@H](C)CO)C[C@H]1C	-7.4	-1.3	-23.7	-13.9	2.8
Cc1ccc(S(=O)(=O)N(C)C[C@H]2OCCCC[C@H](C)Oc3ccc(NS(=O)(=O)c4ccccc4)cc3C(=O)N([C@@H](C)CO)C[C@@H]2C)cc1	-5.4	18.8*	0.4	16.4	-8.0
CC(=O)N1CCCCN2[C@H](CO)[C@@H](c3ccc(C#Cc4ccccc4F)cc3)[C@H]2C1	24.4*	3.7	-2.7	·	5.0
Cc1ccc(/C=C2/SC(=O)N(CC(=O)N3CCOCC3)C2=O)s1	4.0	-1.3	105.9*	-6.0	-0.6
CCCNC(=O)[C@@H]1[C@@H](CO)[C@@H]2Cn3c(cccc3=O)[C@@H]2N1CC1CC1	2.8	8.2	5.7	-3.0	-3.2
C[C@H](CO)N1C[C@H](C)[C@@H](CN(C)CC2CCCCC2)Oc2c(NS(=O)(=O)c3ccc(F)cc3)cccc2C1=O	-7.6	26.8*!	4.7	-1.2	-10.5
O=C(Nc1ccnn1C1CCN(Cc2ccc(OC(F)F)cc2)CC1)C1CCCC1	?	19.2*	2.4	-5.1	·
COC(=O)[C@@]12CCCN1[C@H](c1ccc(SC3CCCCC3)cc1)[C@H]1C(=O)N(C)C(=O)[C@H]12	27.9*	·	-2.1	0.7	-3.5
CCCC(=O)N(Cc1cc2ccccc2[nH]c1=O)c1ccccc1OC	-5.5	9.0	-4.5	13.0	1.6
COCC(=O)N1[C@@H](C#N)[C@@H](c2ccccc2C2=CCCCC2)[C@@H]1CO	?	-1.3	0.3	·	-4.0
Cc1ccc(NC(=O)Nc2ccc3c(c2)C(=O)N(C)[C@@H]2CC[C@H](CC(=O)O)O[C@H]2CO3)cc1	-0.5	-2.4	-3.7	-6.2	-6.7
C[C@H](CO)N1C[C@H](C)[C@@H](CN(C)C(=O)Nc2ccc(F)cc2)Oc2ncc(C3=CCCC3)cc2C1=O	26.6*	·	16.6	30.8	-13.0
Cc1nn(-c2ccccn2)c2c1-c1nc(N3CCOCC3)ncc1CC2	·	·	·	·	-1.9
COc1cc(C(C)=O)ccc1OCc1cn(CC(=O)c2ccc(O)cc2)nn1	6.8	20.9*	-1.5	-12.7	·
